Measurements from ChEMBL document CHEMBL1157032, “Synthesis and antimicrobial activity of novel pyrazolo[3,4-d]pyrimidin derivatives” (2010).
Converted amounts (≈) assume the structure as drawn. The source made the active and inactive calls. The rule behind the calls is not given here.

Legend:
Assay type in all cases: functional
[1] = test system: Klebsiella pneumoniae; test: Antimicrobial activity against Klebsiella pneumoniae NCIM 2957 after 24 hrs; settings: NCIM 2957, 24 h
Method in brief: (§1)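 Agar well diffusion on Mueller Hinton agar seeded with 0.1 mL of a 10⁵ cfu/mL bacterial suspension in 0.85% sterile saline. 6 mm wells received 0.1 mL of each compound dilution in DMSO (1% DMSO; DMSO alone as control). Plates were incubated 24 h at 37 ± 0.5 °C. Read-out was zone of inhibition in mm. MIC was taken as the lowest concentration giving complete growth inhibition.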

[2] = test system: Serratia marcescens; test: Antimicrobial activity against Serratia marcescens MTCC 86 after 24 hrs; settings: MTCC 86, 24 h; method in brief: as §1
[3] = test system: Aspergillus niger; test: Antimicrobial activity against Aspergillus niger MTCC 1781 at MIC after 48 hrs by agar diffusion method
Method in brief: (§2)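 Fungal spore suspensions in sterile distilled water were adjusted to 10⁶ cfu/mL, and 0.1 mL was spread on Sabouraud dextrose agar. 6 mm wells were filled with 0.1 mL of compound dilution in DMSO (1% DMSO; DMSO-only control). Plates were incubated 48 h at 28 ± 0.2 °C, and inhibition zones were measured in mm. MIC was the lowest concentration completely inhibiting growth.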

[4] = test system: Trichoderma viride; test: Antimicrobial activity against Trichoderma viride MTCC 167 at MIC after 48 hrs by agar diffusion method; method in brief: as §2
[5] = test system: Trichoderma viride; test: Antimicrobial activity against Trichoderma viride MTCC 167 after 48 hrs; settings: MTCC 167, 48 h; method in brief: as §2
[6] = test system: Penicillium chrysogenum; test: Antimicrobial activity against Penicillium chrysogenum MTCC 1996 at MIC after 48 hrs by agar diffusion method; method in brief: as §2
[7] = test system: Penicillium chrysogenum; test: Antimicrobial activity against Penicillium chrysogenum MTCC 1996 after 48 hrs; settings: MTCC 1996, 48 h; method in brief: as §2
[8] = test system: Proteus vulgaris; test: Antimicrobial activity against Proteus vulgaris MTCC 1771 after 24 hrs; settings: MTCC 1771, 24 h; method in brief: as §1
[9] = test system: Candida albicans; test: Antimicrobial activity against Candida albicans MTCC 227 at MIC after 48 hrs by agar diffusion method; method in brief: as §2
[10] = test system: Serratia marcescens; test: Antimicrobial activity against Serratia marcescens MTCC 86 at MIC after 24 hrs by agar diffusion method; method in brief: as §1
[11] = test system: Bacillus subtilis; test: Antimicrobial activity against Bacillus subtilis MTCC 1789 after 24 hrs; settings: MTCC 1789, 24 h; method in brief: as §1
[12] = test system: Priestia megaterium; test: Antimicrobial activity against Bacillus megaterium MTCC 1684 after 24 hrs; settings: MTCC 1684, 24 h; method in brief: as §1
[13] = test system: Candida albicans; test: Antimicrobial activity against Candida albicans MTCC 227 after 48 hrs; settings: MTCC 227, 48 h; method in brief: as §2
[14] = test system: Klebsiella pneumoniae; test: Antimicrobial activity against Klebsiella pneumoniae NCIM 2957 at MIC after 24 hrs by agar diffusion method; method in brief: as §1
[15] = test system: Pseudomonas aeruginosa; test: Antimicrobial activity against Pseudomonas aeruginosa MTCC 2488 after 24 hrs; settings: MTCC 2488, 24 h; method in brief: as §1
[16] = test system: Staphylococcus aureus; test: Antimicrobial activity against Staphylococcus aureus MTCC 96 after 24 hrs; settings: MTCC 96, 24 h; method in brief: as §1
[17] = test system: Aspergillus flavus; test: Antimicrobial activity against Aspergillus flavus MTCC 2501 at MIC after 48 hrs by agar diffusion method; method in brief: as §2
[18] = test system: Aspergillus flavus; test: Antimicrobial activity against Aspergillus flavus MTCC 2501 after 48 hrs; settings: MTCC 2501, 48 h; method in brief: as §2
[19] = test system: Aspergillus niger; test: Antimicrobial activity against Aspergillus niger MTCC 1781 after 48 hrs; settings: MTCC 1781, 48 h; method in brief: as §2
[20] = test system: Priestia megaterium; test: Antimicrobial activity against Bacillus megaterium MTCC 1684 at MIC after 24 hrs by agar diffusion method; method in brief: as §1
[21] = test system: Escherichia coli; test: Antimicrobial activity against Escherichia coli MTCC 1650 after 24 hrs; settings: MTCC 1650, 24 h; method in brief: as §1
[22] = test system: Bacillus subtilis; test: Antimicrobial activity against Bacillus subtilis MTCC 1789 at MIC after 24 hrs by agar diffusion method; method in brief: as §1
[23] = test system: Escherichia coli; test: Antimicrobial activity against Escherichia coli MTCC 1650 at MIC after 24 hrs by agar diffusion method; method in brief: as §1
[24] = test system: Staphylococcus aureus; test: Antimicrobial activity against Staphylococcus aureus MTCC 96 at MIC after 24 hrs by agar diffusion method; method in brief: as §1
[25] = test system: Proteus vulgaris; test: Antimicrobial activity against Proteus vulgaris MTCC 1771 at MIC after 24 hrs by agar diffusion method; method in brief: as §1

Row | Structure (SMILES) | MIC [1] [µg/mL] | MIC [2] [µg/mL] | MIC [5] [µg/mL] | MIC [7] [µg/mL] | MIC [8] [µg/mL] | MIC [11] [µg/mL] | MIC [12] [µg/mL] | MIC [13] [µg/mL] | MIC [15] [µg/mL] | MIC [16] [µg/mL] | MIC [18] [µg/mL] | MIC [19] [µg/mL] | MIC [21] [µg/mL] | inhibition zone (IZ) [3] | inhibition zone (IZ) [4] [mm] | inhibition zone (IZ) [6] | inhibition zone (IZ) [9] | inhibition zone (IZ) [10] | inhibition zone (IZ) [17] | inhibition zone (IZ) [20] | other results
1 | Nc1n[nH]c2nc3scc(-c4cc(Cl)cc(Br)c4O)n3c(=O)c12 | 50 (≈ 121 µM) | 50 (≈ 121 µM) | 250 (≈ 606 µM) | 250 (≈ 606 µM) | 50 (≈ 121 µM) | 50 (≈ 121 µM) | 50 (≈ 121 µM) | 250 (≈ 606 µM) | 50 (≈ 121 µM) | 50 (≈ 121 µM) | 250 (≈ 606 µM) | 250 (≈ 606 µM) | 50 (≈ 121 µM) | inactive | 26 | 28 mm | 16 mm | 15 mm | 11 mm | inactive | inhibition zone (IZ) [25]: inactive; inhibition zone (IZ) [14]: 9 mm; inhibition zone (IZ) [22]: inactive; inhibition zone (IZ) [23]: 11 mm; inhibition zone (IZ) [24]: 16 mm
2 | Nc1n[nH]c2nc3scc(-c4cc(Cl)c(Cl)cc4O)n3c(=O)c12 | 50 (≈ 136 µM) | 50 (≈ 136 µM) | 250 (≈ 679 µM) | 250 (≈ 679 µM) | 50 (≈ 136 µM) | 50 (≈ 136 µM) | 50 (≈ 136 µM) | 250 (≈ 679 µM) | 50 (≈ 136 µM) | 50 (≈ 136 µM) | 250 (≈ 679 µM) | 250 (≈ 679 µM) | 50 (≈ 136 µM) | 11 mm | 22 | 23 mm | 10 mm | inactive | 18 mm | inactive | inhibition zone (IZ) [22]: inactive; inhibition zone (IZ) [23]: 12 mm; inhibition zone (IZ) [24]: inactive
3 | Nc1n[nH]c2nc3scc(-c4cc(Cl)cc(I)c4O)n3c(=O)c12 | 50 (≈ 109 µM) | 50 (≈ 109 µM) | 250 (≈ 544 µM) | 250 (≈ 544 µM) | 50 (≈ 109 µM) | 50 (≈ 109 µM) | 50 (≈ 109 µM) | 250 (≈ 544 µM) | 50 (≈ 109 µM) | 50 (≈ 109 µM) | 250 (≈ 544 µM) | 250 (≈ 544 µM) | 50 (≈ 109 µM) | inactive | 21 | 14 mm | inactive | inactive | inactive | inactive | inhibition zone (IZ) [22]: 14 mm; inhibition zone (IZ) [23]: inactive; inhibition zone (IZ) [24]: 16 mm
4 | Cc1cc(-c2csc3nc4[nH]nc(N)c4c(=O)n23)c(O)cc1Cl | 50 (≈ 144 µM) | 50 (≈ 144 µM) | 250 (≈ 719 µM) | 250 (≈ 719 µM) | 50 (≈ 144 µM) | 50 (≈ 144 µM) | 50 (≈ 144 µM) | 250 (≈ 719 µM) | 50 (≈ 144 µM) | 50 (≈ 144 µM) | 250 (≈ 719 µM) | 250 (≈ 719 µM) | 50 (≈ 144 µM) | 9 mm | 27 | 32 mm | 17 mm | inactive | 12 mm | inactive | inhibition zone (IZ) [22]: inactive; inhibition zone (IZ) [23]: 12 mm; inhibition zone (IZ) [24]: inactive

More lines, main results first:

Row | MIC [1] [µg/mL] | MIC [2] [µg/mL] | MIC [5] [µg/mL] | MIC [7] [µg/mL] | MIC [8] [µg/mL] | MIC [11] [µg/mL] | MIC [12] [µg/mL] | MIC [13] [µg/mL] | MIC [15] [µg/mL] | MIC [16] [µg/mL] | MIC [18] [µg/mL] | MIC [19] [µg/mL] | MIC [21] [µg/mL] | Structure (SMILES) | inhibition zone (IZ) [3] | inhibition zone (IZ) [4] [mm] | inhibition zone (IZ) [6] | inhibition zone (IZ) [9] | inhibition zone (IZ) [10] | inhibition zone (IZ) [17] | inhibition zone (IZ) [20] | other results
5 | 50 (≈ 167 µM) | 50 (≈ 167 µM) | 250 (≈ 835 µM) | 250 (≈ 835 µM) | 50 (≈ 167 µM) | 50 (≈ 167 µM) | 50 (≈ 167 µM) | 250 (≈ 835 µM) | 50 (≈ 167 µM) | 50 (≈ 167 µM) | 250 (≈ 835 µM) | 250 (≈ 835 µM) | 50 (≈ 167 µM) | Nc1n[nH]c2nc3scc(-c4ccccc4O)n3c(=O)c12 | 10 mm | 20 | inactive | 18 mm | 16 mm | inactive | inactive | inhibition zone (IZ) [14]: inactive; inhibition zone (IZ) [22]: inactive; inhibition zone (IZ) [23]: inactive; inhibition zone (IZ) [24]: 12 mm
6 | 50 (≈ 138 µM) | 50 (≈ 138 µM) | 250 (≈ 690 µM) | 250 (≈ 690 µM) | 50 (≈ 138 µM) | 50 (≈ 138 µM) | 50 (≈ 138 µM) | 250 (≈ 690 µM) | 50 (≈ 138 µM) | 50 (≈ 138 µM) | 250 (≈ 690 µM) | 250 (≈ 690 µM) | 50 (≈ 138 µM) | Nc1n[nH]c2nc3scc(-c4ccc(Br)cc4)n3c(=O)c12 | 10 mm | 27 | 15 mm | 10 mm | inactive | 10 mm | inactive | inhibition zone (IZ) [25]: inactive; inhibition zone (IZ) [14]: inactive; inhibition zone (IZ) [22]: inactive; inhibition zone (IZ) [23]: 14 mm; inhibition zone (IZ) [24]: 18 mm
7 | 50 (≈ 152 µM) | 50 (≈ 152 µM) | 250 (≈ 761 µM) | 250 (≈ 761 µM) | 50 (≈ 152 µM) | 50 (≈ 152 µM) | 50 (≈ 152 µM) | 250 (≈ 761 µM) | 50 (≈ 152 µM) | 50 (≈ 152 µM) | 250 (≈ 761 µM) | 250 (≈ 761 µM) | 50 (≈ 152 µM) | Nc1n[nH]c2nc3scc(-c4ccc([N+](=O)[O-])cc4)n3c(=O)c12 | inactive | 29 | 32 mm | 21 mm | 16 mm | 16 mm | inactive | inhibition zone (IZ) [25]: inactive; inhibition zone (IZ) [14]: 13 mm; inhibition zone (IZ) [22]: inactive; inhibition zone (IZ) [23]: 10 mm; inhibition zone (IZ) [24]: 31 mm
8 | 50 (≈ 157 µM) | 50 (≈ 157 µM) | 250 (≈ 787 µM) | 250 (≈ 787 µM) | 50 (≈ 157 µM) | 50 (≈ 157 µM) | 50 (≈ 157 µM) | 250 (≈ 787 µM) | 50 (≈ 157 µM) | 50 (≈ 157 µM) | 250 (≈ 787 µM) | 250 (≈ 787 µM) | 50 (≈ 157 µM) | Nc1n[nH]c2nc3scc(-c4ccc(Cl)cc4)n3c(=O)c12 | 12 mm | 20 | 26 mm | 13 mm | 21 mm | 23 mm | inactive | inhibition zone (IZ) [14]: 15 mm; inhibition zone (IZ) [22]: 10 mm; inhibition zone (IZ) [23]: inactive; inhibition zone (IZ) [24]: inactive
9 | 50 (≈ 150 µM) | 50 (≈ 150 µM) | 250 (≈ 749 µM) | 250 (≈ 749 µM) | 50 (≈ 150 µM) | 50 (≈ 150 µM) | 50 (≈ 150 µM) | 250 (≈ 749 µM) | 50 (≈ 150 µM) | 50 (≈ 150 µM) | 250 (≈ 749 µM) | 250 (≈ 749 µM) | 50 (≈ 150 µM) | Nc1n[nH]c2nc3scc(-c4cc(Cl)ccc4O)n3c(=O)c12 | 16 mm | 27 | 25 mm | 12 mm | 18 mm | 11 mm | 12 mm | inhibition zone (IZ) [25]: 9 mm; inhibition zone (IZ) [14]: 13 mm; inhibition zone (IZ) [22]: 10 mm; inhibition zone (IZ) [23]: inactive; inhibition zone (IZ) [24]: 31 mm
